From PubChem BioAssay
Compounds with a hit are over-represented: about 3.5% of the library has one in this group of screens.
KLK5 inh = blocks human kallikrein 5 protease activity; Q9Y337; recombinant hK5, fluorogenic AMC substrate cleavage; inhibition, % at 5 µM; hit rate 0.59% among 210,000; AID 873;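 active = inhibition of 40% or more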
thrombin 1536 = thrombin (human) inhibition | hit rate 0.26% among 220,000 | inhibition, % at 5 µM | P00734 | alpha-thrombin, Boc-VPR-AMC fluorogenic substrate cleavage;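 active = inhibition at or above 40%; inactive = inhibition below 40%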
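System – human alpha-thrombin · Medium – pH 7.5 Tris (50 mM) with NaCl 150 mM, Tween 20 0.05% · Compound – single-point dosing at 5 µM, 0.2% DMSO · Incubation – enzyme reaction carried out at room temperature · Technique – fluorescence of released AMC, ex 355 nm, em 460 nm · Read-out basis – % inhibition of thrombin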
STAT3 act = STAT3 signaling activation. U3A cells, IL-6 STAT3-luciferase reporter, luminescence; 100% = signal with IL-6 EC80 alone. activation (% of control), % at 5.6 µM. AID 871. hit rate 0.91% among 190,000;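 active = activation above the screen-wide mean of compound activation plus 3 SD, cut at about 130% in these data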
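Detection: reporter luminescence signal / Assay system: STAT1-lacking human U3A cells, STAT3 luciferase reporter / Incubation: compound pre-incubation 1 h before IL-6, then 6 h stimulation at 37 °C / Control set: IL-6-only high control / Read-out: % activation relative to IL-6 control / Probe or stimulus: Interleukin-6, 33 ng/mL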
FXIa inh = inhibitors of human coagulation factor XIa. P03951. purified FXIa, Boc-Glu-Ala-Arg-AMC fluorogenic substrate. inhibition, % at 5 µM. hit rate 0.14% among 220,000;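 active = inhibition of at least 40%; inactive = inhibition below 40%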;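 note: fluorescence of freed AMC excited at 355 nm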
AHR act = activators of human aryl hydrocarbon receptor; P35869; activation, % at 5 µM; AHR-responsive luciferase reporter cells, luminescence; AID 2796; hit rate 2.5% among 320,000; in the data active = activation above about 47%
FXIIa inh 1536 = inhibitors of human coagulation factor XIIa | hit rate 0.3% among 220,000 | P00748 | inhibition, % at 5 µM | purified FXIIa, Boc-QGR-AMC fluorogenic substrate, 2 h; in the data active = inhibition above about 40%
Target sequence (P00748 20-372 limits assumed): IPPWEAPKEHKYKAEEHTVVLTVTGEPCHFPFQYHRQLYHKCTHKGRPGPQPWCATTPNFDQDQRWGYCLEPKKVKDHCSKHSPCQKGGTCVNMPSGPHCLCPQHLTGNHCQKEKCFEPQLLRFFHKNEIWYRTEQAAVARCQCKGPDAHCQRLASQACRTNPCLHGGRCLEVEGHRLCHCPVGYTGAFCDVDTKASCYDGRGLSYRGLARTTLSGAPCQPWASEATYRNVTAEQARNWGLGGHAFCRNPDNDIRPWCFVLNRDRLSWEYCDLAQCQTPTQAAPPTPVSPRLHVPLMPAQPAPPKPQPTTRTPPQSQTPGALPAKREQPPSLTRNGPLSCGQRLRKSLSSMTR
Target sequence (P00748 373-615 limits assumed): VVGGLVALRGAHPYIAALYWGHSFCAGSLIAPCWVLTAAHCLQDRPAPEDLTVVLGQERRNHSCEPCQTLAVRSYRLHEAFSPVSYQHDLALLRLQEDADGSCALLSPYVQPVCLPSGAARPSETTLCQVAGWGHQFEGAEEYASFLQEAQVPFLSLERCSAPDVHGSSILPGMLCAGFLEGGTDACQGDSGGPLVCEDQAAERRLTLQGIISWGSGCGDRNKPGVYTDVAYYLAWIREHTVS
Numbers stand for hits; – = inactive; · = not tested or not shown.

SMILES | KLK5 inh | thrombin 1536 | STAT3 act | FXIa inh | AHR act | FXIIa inh 1536
COc1ccc(Cl)cc1N(CC(=O)Nc1ccc2c(c1)OCO2)S(C)(=O)=O | – | – | – | – | 76 | –
CCn1c(COc2cccc(C)c2C)nnc1SCC(=O)N1CCN(c2ccc(OC)cc2)CC1 | – | – | – | – | – | –
CC(C)(C)CC(=O)Nc1nnc(C(F)(F)F)s1 | – | – | – | – | – | –
O=C(NCc1ccccc1)c1cc(-c2cccs2)on1 | – | – | – | – | – | –
C#CCOc1ccc(/C=C2/C(=O)NN(c3ccc(F)cc3)C2=O)cc1OC | · | · | · | · | – | ·
Cc1ccc(C(=O)COC(=O)c2cc(=O)[nH]c3ccccc23)cc1C | – | – | – | – | – | –
COc1cc(/C=C(\C#N)c2nc3ccccc3[nH]2)c([N+](=O)[O-])cc1OCc1ccccc1 | – | – | 136.6 | – | 87.9 | –
Cc1[nH]n(-c2ccccc2)c(=O)c1/C=N/Nc1nncc(-c2ccccc2)n1 | – | – | – | – | 53 | –
[O-]/C(=C(\C(=S)Nc1cccc2ccccc12)[n+]1ccccc1)c1ccc(Cl)s1 | – | – | – | – | 73 | –
CCOc1ccc(C(=O)NCC(=O)OC(C)C(=O)NCc2ccco2)cc1OCC (stereo unspecified) | 55.2 | 64.3 | – | – | – | –
COc1ccc(-c2cc(-c3ccc(Cl)cc3)c(C#N)c(SCC(=O)O)n2)cc1 | · | · | · | · | – | ·
O=C(Nc1ccccc1)c1nc[nH]c1C(=O)NCCNC(=O)c1[nH]cnc1C(=O)Nc1ccccc1 | · | · | · | · | 76.0 | ·
C/C(=N\NC(=O)C1=NNC(=O)C1C)c1cccs1 (stereo unspecified) | – | – | – | – | – | –
C/C(O)=C(/C#N)c1nc2ccccc2[nH]1 | · | · | – | · | – | –
Cc1c(NC(=O)COc2cccc(Br)c2)c(=O)n(-c2ccccc2)n1C | · | · | · | · | – | ·
O=C(CNCc1ccccn1)Nc1cc(C(F)(F)F)ccc1N1CCOCC1 | – | – | · | – | – | 41
CCOc1ncccc1C(=O)Nc1ccc(F)c(F)c1 | – | – | – | – | 60 | –
COc1ccccc1-n1c(SCC(=O)Nc2cc(C)on2)nc2c(c1=O)SCC2 | – | – | – | – | – | –
Cc1cc(N2CCCCC2)nc2c(C)cccc12 | – | – | – | – | – | –
COc1ccccc1NC(=O)CCCn1c(=S)[nH]c2ccccc2c1=O | – | – | – | – | 48 | –
CCc1cc(-c2[nH]ncc2-c2nc3ccccc3n2C)c(O)cc1O | – | – | · | 74.7 | – | –
C#CCNC(=O)C1=C[C@@H](c2cn(C(C)=O)c3ccccc23)C[C@@H](OCc2ccc(CO)cc2)O1 | – | – | · | – | 47.3 | –
O=C(NNC(=O)c1ccccc1F)c1ccc(-c2ccc(Cl)cc2)o1 | · | · | · | · | 67.8 | ·
c1ccc2c3n(nc2c1)CCCCO3 | · | · | · | · | – | ·
O=C(NNc1nc2cc3c(cc2s1)OCCO3)c1ccc(F)cc1 | – | · | – | – | – | –
SMILES | KLK5 inh | thrombin 1536 | STAT3 act | FXIa inh | AHR act | FXIIa inh 1536
O=C(N/N=C/c1ccc2c(c1)OCO2)c1cc2ccccc2o1 | – | – | · | – | 69 | –
COc1cc(OC)cc(C(=O)Nc2ccc(N3CCN(C(=O)c4cccs4)CC3)cc2)c1 | · | · | · | · | 53 | ·
COc1cc(N)c(Cl)cc1C(=O)OCC(=O)N1c2ccccc2NC(=O)C1(C)C | · | · | · | · | – | ·
CCS(=O)(=O)Nc1cccc(-c2nc3cccnc3s2)c1 | – | – | · | – | 76 | –
Cc1ccsc1/C=C/c1ccc2ccccc2n1 | – | – | – | – | – | –
CC(=O)n1cc([C@H]2C=C(C(N)=O)O[C@@H](OCc3ccc(CO)cc3)C2)c2ccccc21 | · | · | · | · | 73.3 | ·
Cc1csc(NC(=O)c2ccc(C(=O)Nc3nc(C)cs3)cc2)n1 | – | – | · | – | – | –
O=C(Nc1nccs1)c1ccc2ccccc2n1 | · | · | · | · | 50 | ·
CC(=O)N/C(=N/c1nc(C)cc(C)n1)Nc1cc(C)cc(C)c1 | · | · | · | · | 58 | ·
Cc1ccc(C2(c3ccc(C)cc3)CC2C(=O)Nc2ccc([N+](=O)[O-])cc2O)cc1 (stereo unspecified) | – | – | – | – | 59 | –
CC(C)CC(=O)Nc1ccc(C(=O)Cn2nc(C(=O)O)c3ccccc3c2=O)cc1 | – | – | – | – | – | –
COc1ccc(OC)c(NC(=O)CCn2c(=S)[nH]c3ccccc3c2=O)c1 | · | · | · | · | – | ·
COc1ccc(CC(=O)OC(C)C(=O)Nc2c(C)n(C)n(-c3ccccc3)c2=O)cc1OC (stereo unspecified) | · | · | · | · | – | ·
Cc1cccc(NC(=O)c2ccc3ccccc3n2)c1C | – | – | 142 | – | 58 | –
Cc1ccc(C(=O)NC(=S)Nc2c(C)ccc3nsnc23)cc1 | – | – | – | – | 93.8 | –
N#CCc1nc2ccccc2c(=O)[nH]1 | – | – | · | – | – | –
CC1CCCCC1NS(=O)(=O)c1ccc(S(=O)(=O)NCc2ccncc2)cc1 (stereo unspecified) | – | – | – | – | – | –
COC(=O)C1CN(C(=O)C(C)Oc2ccccc2Cl)c2ccccc2O1 (stereo unspecified) | · | · | · | · | – | ·
NC(=S)NNc1ccnc2cc(Cl)ccc12 | – | – | – | – | – | –
O=C(Cc1cccc2ccccc12)Nc1cccnc1 | – | – | – | – | – | –
CCOC(=O)c1cccc(NC(=S)NCc2ccc(C)cc2)c1 | · | – | – | – | – | –
COc1cc(CNCc2ccccn2)ccc1OCc1cccc(Cl)c1 | – | – | – | – | – | –
Cc1cc(C)cc(OCC(=O)NNC(=O)CN2C(=O)c3ccccc3C2=O)c1 | 54 | 85 | – | – | – | –
O=C1C=C(c2ccc(F)nc2)C[C@@H](c2ccc3c(c2)OCO3)C1 | · | · | · | · | 58 | ·
O=Cc1cn(-c2ccccc2)nc1-c1ccncc1 | – | – | – | – | 60 | ·
SMILES | KLK5 inh | thrombin 1536 | STAT3 act | FXIa inh | AHR act | FXIIa inh 1536
COc1ccc(-c2cc3c(=O)n(CC(=O)N4CCN(C)CC4)ncn3n2)cc1 | · | · | · | · | 73 | ·
CC(=O)n1cc([C@H]2C=C(C(=O)NCc3ccccc3)O[C@@H](OCc3ccc(CO)cc3)C2)c2ccccc21 | – | – | · | – | 65.4 | –
CCOc1ncccc1C(=O)Nc1nc(C(C)(C)C)cs1 | – | – | – | – | 59 | –
CS(=O)(=O)N1CCN(c2ccccc2NC(=O)c2cc3ccccc3o2)CC1 | · | · | · | · | – | ·
O=C(Nc1cccnc1)c1ccc2ccccc2c1O | · | · | · | · | 48 | ·
CN(C)N=Nc1ccc(S(N)(=O)=O)cc1 | – | – | – | – | – | –
CCN(CC)S(=O)(=O)c1ccc(OC)c(NS(=O)(=O)c2ccc(F)cc2)c1 | 42 | – | – | – | – | –
Cc1cc(C(=O)Cn2nc(C(=O)O)c3ccccc3c2=O)c(C)n1-c1cccc(C(F)(F)F)c1 | – | – | · | 72 | – | –
CC1CCOC2(O1)C(=O)Nc1ccccc12 (stereo unspecified) | 41.0 | – | – | – | – | 66.5
COc1ccc(Nc2nnc(C)c3ccccc23)cc1C(N)=O | – | – | – | – | – | –
